Measured values: ChEMBL document CHEMBL1250461, “Synthesis, binding and bioactivity of gamma-methylene gamma-lactam ecdysone receptor ligands: advantages of QSAR models for flexible receptors” (Bioorg Med Chem, 2010)
In brackets after ≈: the same amount, converted by molar mass.

What was measured:
[1] = Binding affinity to Bovicola ovis recombinant ecdysone receptor ligand binding domain after 3 hrs by fluorescence polarization assay
Outline: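 B. ovis EcR_DEF/USP_DEF LBD heterodimer, co-expressed from baculovirus and purified by IMAC (2.51 mg/mL final). Competes with 36 nM fluorescein–inokosterone A conjugate in 50 mM sodium phosphate, 100 mM NaCl, pH 7.4 with 0.5 mg/mL BSA and 3% v/v DMSO. Compound range 3 nM–3 mM final. Incubated overnight at 4 °C, then 3 h at room temperature before polarisation (mP) read. Triplicate; IC50 from mean.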

[2] = Toxicity in Bovicola ovis assessed as mortality after 9 days; details: 216 h
Ecdysone receptor = molecular target: T1, Ecdysone receptor (Lucilia cuprina, UniProt O18531); assay: Binding affinity to Lucilia cuprina recombinant ecdysone receptor ligand binding domain after 3 hrs by fluorescence polarization assay
T1 sequence (O18531 whole entry): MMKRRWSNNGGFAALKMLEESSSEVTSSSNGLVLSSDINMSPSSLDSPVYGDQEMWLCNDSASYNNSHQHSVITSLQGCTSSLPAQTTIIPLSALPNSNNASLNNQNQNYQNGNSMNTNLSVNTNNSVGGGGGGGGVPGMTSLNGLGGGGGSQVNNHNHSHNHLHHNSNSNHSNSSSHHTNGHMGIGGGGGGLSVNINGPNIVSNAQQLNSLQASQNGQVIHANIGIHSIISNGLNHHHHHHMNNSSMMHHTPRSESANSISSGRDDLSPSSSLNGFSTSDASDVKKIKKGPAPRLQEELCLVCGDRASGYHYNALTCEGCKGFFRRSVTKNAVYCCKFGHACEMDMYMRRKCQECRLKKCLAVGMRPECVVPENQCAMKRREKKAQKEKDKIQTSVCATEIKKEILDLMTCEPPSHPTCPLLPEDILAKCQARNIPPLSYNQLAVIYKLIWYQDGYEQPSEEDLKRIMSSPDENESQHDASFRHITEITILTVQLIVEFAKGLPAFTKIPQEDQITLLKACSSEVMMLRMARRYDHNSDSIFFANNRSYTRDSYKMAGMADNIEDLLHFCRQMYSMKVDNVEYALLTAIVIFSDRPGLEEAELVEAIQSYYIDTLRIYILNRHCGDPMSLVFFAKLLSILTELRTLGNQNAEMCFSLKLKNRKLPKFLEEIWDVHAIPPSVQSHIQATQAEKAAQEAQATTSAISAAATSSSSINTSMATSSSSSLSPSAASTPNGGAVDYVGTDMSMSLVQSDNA
Outline: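 L. cuprina EcR_DEF/USP_DEF LBD heterodimer, baculovirus co-expressed and IMAC-purified, used at 1.14 mg/mL. Fluorescence polarisation competition against 36 nM fluorescein–inokosterone A conjugate, with 0.5 mg/mL BSA and 3% v/v DMSO in 50 mM sodium phosphate/100 mM NaCl, pH 7.4. Test range 3 nM–3 mM final. Overnight at 4 °C, then 3 h re-equilibration at room temperature, mP read. Triplicate on one plate; IC50 from mean.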

Row | SMILES | IC50 [1] | IC50 (Ecdysone receptor) | LC50 [2]
1 | C=C1C(CC)=C(C#N)C(=O)N1c1cc(Cl)ccc1C(C)(C)C | 15 µM | 11 µM | 190 µg/mL (≈ 604 µM)
2 | C=C1C(CC)=C(C#N)C(=O)N1c1cc(Cl)c(Cl)cc1Cl | 5.5 µM | 7.25 µM | 
3 | C=C1C(CCC)=C(C#N)C(=O)N1c1cc(Cl)ccc1Cl | 8.5 µM |  | 66 µg/mL (≈ 215 µM)
4 | C=C1C(C)=C(C#N)C(=O)N1N1CCCCC1 | 125 µM |  | 244 µg/mL (≈ 1120 µM)
5 | C=C1C(C)=C(C#N)C(=O)N1c1ccc(Cl)c(Cl)c1 | 15 µM |  | 167 µg/mL (≈ 598 µM)
6 | C=C1C(CC(C)C)=C(C#N)C(=O)N1c1cc(Cl)cc(Cl)c1 | 5.5 µM |  | 119 µg/mL (≈ 370 µM)
7 | C=C1C(CC(C)C)=C(C#N)C(=O)N1c1cc(C(F)(F)F)cc(C(F)(F)F)c1 | 6.3 µM |  | 26 µg/mL (≈ 67 µM)
8 | C=C1C(CC(C)C)=C(C#N)C(=O)N1c1cc(Cl)c(Cl)cc1Cl | 2.7 µM | 5.5 µM | 
9 | C=C1C(c2ccccc2)=C(C#N)C(=O)N1C1CCCCC1 | 7.5 µM | 12.5 µM | 130 µg/mL (≈ 467 µM)
10 | C=C1C(CCCC)=C(C#N)C(=O)N1c1cccc(Cl)c1C | 4.3 µM | 8.3 µM | 175 µg/mL (≈ 582 µM)
11 | C/C=C1\C(C)=C(C#N)C(=O)N1c1c(Cl)cc(Cl)cc1Cl (mixture of isomers) | 85 µM |  | 
12 | CC(C)(O)CC[C@@H](O)[C@](C)(O)[C@H]1CC[C@@]2(O)C3=CC(=O)[C@@H]4C[C@@H](O)[C@@H](O)C[C@]4(C)[C@H]3CC[C@]12C [20-HYDROXYECDYSONE] | 24 µM | 5.5 µM | 
13 | CC(C)CC[C@@H](O)[C@](C)(O)[C@H]1CC[C@@]2(O)C3=CC(=O)[C@@H]4C[C@@H](O)[C@@H](O)C[C@]4(C)[C@H]3CC[C@]12C [PONASTERONE A] | 1.1 µM | 0.9 µM | 

Second part, led by results:

Row | IC50 [1] | IC50 (Ecdysone receptor) | SMILES | LC50 [2]
14 | 27.5 µM | 48 µM | C=C1C(C)=C(C#N)C(=O)N1c1ccccc1C(F)(F)F | 
15 | 9.8 µM | 27.5 µM | C=C1C(C)=C(C#N)C(=O)N1c1cc(Cl)cc(Cl)c1 | 
16 | 30 µM | 175 µM | C=C1C(CC(C)C)=C(C#N)C(=O)N1c1c(C)cc(C)cc1C | 
17 | 43 µM | 55 µM | C=C1C(c2ccccc2)=C(C#N)C(=O)N1c1c(C)cccc1C(C)C | 
18 | 5 µM | 6.5 µM | C=C1C(C)=C(C#N)C(=O)N1c1cc(C(C)(C)C)ccc1C(C)(C)C | 
19 | 12.5 µM | 17.5 µM | C=C1C(C)=C(C(=O)c2ccccc2)C(=O)N1c1cccc(C(F)(F)F)c1 | 
20 | 20.8 µM | 23.5 µM | C=C1C(C)=C(C#N)C(=O)N1c1c(C(C)C)cccc1C(C)C | 
21 | 11.3 µM | 8.5 µM | C=C1C(C)=C(C#N)C(=O)N1c1cc(Cl)c(C(C)(C)C)cc1Cl | 
22 | 12.5 µM | 250 µM | C=C1C(C)=C(C(=O)Nc2cccc(Cl)c2)C(=O)N1c1cccc(Cl)c1 | 
23 | 9.5 µM | 15 µM | C=C1C(C(C)C)=C(C#N)C(=O)N1c1ccccc1C(C)(C)C | 
24 | 6.5 µM | 42 µM | C=C1C(C(C)C)=C(C#N)C(=O)N1c1ccc(Cl)cc1C(C)(C)C | 
25 | 27.5 µM | 47 µM | C=C1C(C(C)C)=C(C#N)C(=O)N1c1c(C)cccc1C(C)C | 
26 | 62.5 µM | 480 µM | C=C1C(C(C)C)=C(C#N)C(=O)N1c1c(C)cc(Cl)cc1Cl | 
27 | 6 µM | 12.5 µM | C=C1C(CCCC)=C(C#N)C(=O)N1c1cc(Cl)ccc1C | 
28 | 4 µM | 5.5 µM | C=C1C(CCCC)=C(C#N)C(=O)N1c1cc(Cl)ccc1C(C)(C)C | 
29 | 6 µM | 56 µM | C=C1C(CCCC)=C(C#N)C(=O)N1c1c(C)cccc1Cl | 
30 | 46 µM | 33 µM | C=C1C(CCCC)=C(C#N)C(=O)N1c1c(C)cccc1CC | 
